ChEMBL document CHEMBL1148336, “3-Aminopyrazole inhibitors of CDK2/cyclin A as antitumor agents. 1. Lead finding” (J Med Chem, 2004)
pIC50: −log10 of the molar value. In brackets after ≈: the same amount, converted by molar mass.

Columns and labels:
[1] = Ability of compound to bind to plasma protein was evaluated in HSA cells; format: ADME, cell-based; settings: mouse, HSA cells (so in the source), read-out: PPB
Outline: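 HPLC retention time measured on a column coupled with human serum albumin. Percent bound is assigned by comparing the retention time with those of known standards.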

Rattus norvegicus [2] = experiment: In vivo maximum time required for clearance of compound after oral (po) administration at a dose of 10 mg/kg was measured in rats; format: ADME, organism-based; design: dose 10 mg/kg, route oral
Outline: (§1)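 Male Sprague Dawley rats (~270), fasted overnight, received a single iv or oral dose in PEG400, 4% Tween 80/dextrose (60:40), three rats per route. Jugular/catheter blood was drawn predose and at 5, 15 and 30 min and 1, 2, 4, 6 and 24 h, and plasma was analysed by LC/MS/MS. Analysis was noncompartmental: Cmax/Tmax observed, AUC by linear trapezoidal rule, and F from dose-normalized oral/iv AUC.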

Rattus norvegicus [3] = species on record: Rattus norvegicus; experiment: Metabolic rate for compound was observed in rat hepatocytes; format: ADME, Liver, Hepatocyte
Outline: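 Compound at 1 μM was incubated with 10^6 rat hepatocytes in 1 mL Leibovitz's medium at 37 °C with shaking. Samples were taken at 0.5–90 min and quenched in ice-cold acetonitrile. Parent was quantified by LC/MS/MS, with hepatocyte-free controls and reference clearance drugs.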

[4] = In vivo retention time was evaluated for the compound after i.v. administration at a dose of 5 mg/kg was measured in rats; format: ADME, organism-based; design: dose 5 mg/kg, route intravenous; settings: rat, iv; outline: as §1
[5] = Solubility of compound was determined in buffer at a pH of 7; format: physicochemical; settings: pH 7
Outline: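 Nonequilibrium turbidimetric solubility. 10 mM DMSO stock was diluted into pH 7 buffer (2.5% DMSO), and turbidity was read at 50 and 250 μM. Solubility is the average of the highest clear and lowest turbid concentrations.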

Casein kinase II = Casein kinase II (Homo sapiens, UniProt P19784+P67870+P68400); experiment: Inhibition of Casein kinase 2; format: protein-complex assay
Outline: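 33P-γ-ATP/ATP at 2Km, substrate 5Km, 1% DMSO, 3-fold dilutions from 10 μM, 30–90 min at room temperature. Phosphorylated substrate counted by SPA. Four-parameter logistic IC50, mean of at least two experiments.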

[6] = biological target: Cyclin-dependent kinase 5/CDK5 activator 1 (Homo sapiens, UniProt Q00535); experiment: Inhibition of Cyclin-dependent kinase 5-p35nck5a; format: protein-complex assay
Outline: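 Recombinant CDK5/p25 expressed in insect cells, used at 4 nM with histone H1 substrate (5Km) and ATP/33P-γ-ATP (2Km). Run in Tris-HCl pH 7.4 buffer with MgCl2 and DTT, 1% DMSO, for 30–90 min at room temperature. 3-fold dilutions from 10 to 0.0015 μM. Product captured on streptavidin SPA beads and counted.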

[7] = biological target: Fibroblast growth factor receptor 1 (Homo sapiens, UniProt P11362); experiment: Inhibition of Fibroblast growth factor receptor 1
Outline: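 Radiolabelled ATP at 2Km, substrate 5Km, 1% DMSO, compound 10 to 0.0015 μM, 30–90 min at room temperature. SPA capture.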

[8] = biological target: Protein kinase C beta type (Homo sapiens, UniProt P05771); experiment: Inhibition of Protein kinase C beta
Outline: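 PKCβ was commercially sourced. It was used at 0.7–100 nM enzyme with substrate at 5Km and ATP/33P-γ-ATP at 2Km, 1% DMSO, and compound in 3-fold steps from 10 to 0.0015 μM, for 30–90 min at room temperature. Phosphorylated product was separated and counted. Four-parameter logistic IC50, mean of at least two experiments.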

[9] = biological target: Serine/threonine-protein kinase PLK1 (Homo sapiens, UniProt P53350); experiment: Inhibition of PLK1 kinase
Outline: (§2)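 Radiometric kinase assay. Enzyme (0.7–100 nM) and substrate (5Km) incubated with ATP/33P-γ-ATP (2Km) and compound serially diluted 3-fold from 10 to 0.0015 μM, 1% DMSO, 30–90 min at room temperature. Product separated by SPA, Dowex or phosphocellulose filter, then counted.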

[10] = biological target: Vascular endothelial growth factor receptor 3 (Homo sapiens, UniProt P35916); experiment: Inhibition of Vascular endothelial growth factor receptor 3; outline: as §2
[11] = biological target: Tyrosine-protein kinase Lck (Homo sapiens, UniProt P06239); experiment: Inhibition of p56 lck tyrosine kinase; outline: as §2
[12] = biological target: Tyrosine-protein kinase ZAP-70 (Homo sapiens, UniProt P43403); experiment: Inhibition of Zeta-chain (TCR) associated protein kinase 70 kDa (ZAP70); outline: as §2
[13] = biological target: Hepatocyte growth factor receptor (Homo sapiens, UniProt P08581); experiment: Inhibition of MET kinase activity; outline: as §2
[14] = biological target: Cyclin-dependent kinase 4/cyclin D1 (Homo sapiens, UniProt P11802)
Sequence of Cyclin-dependent kinase 4/cyclin D1 (P11802 whole entry): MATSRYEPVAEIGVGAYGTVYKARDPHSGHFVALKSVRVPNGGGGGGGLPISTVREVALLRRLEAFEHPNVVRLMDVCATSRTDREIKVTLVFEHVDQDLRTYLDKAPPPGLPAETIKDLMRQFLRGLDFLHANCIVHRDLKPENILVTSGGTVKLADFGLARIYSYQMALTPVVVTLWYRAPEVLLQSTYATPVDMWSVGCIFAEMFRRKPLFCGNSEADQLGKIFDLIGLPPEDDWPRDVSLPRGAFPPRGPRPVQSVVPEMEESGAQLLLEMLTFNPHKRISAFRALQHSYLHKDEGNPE
Sequence of Cyclin-dependent kinase 4/cyclin D1 (P24385 whole entry, further chain): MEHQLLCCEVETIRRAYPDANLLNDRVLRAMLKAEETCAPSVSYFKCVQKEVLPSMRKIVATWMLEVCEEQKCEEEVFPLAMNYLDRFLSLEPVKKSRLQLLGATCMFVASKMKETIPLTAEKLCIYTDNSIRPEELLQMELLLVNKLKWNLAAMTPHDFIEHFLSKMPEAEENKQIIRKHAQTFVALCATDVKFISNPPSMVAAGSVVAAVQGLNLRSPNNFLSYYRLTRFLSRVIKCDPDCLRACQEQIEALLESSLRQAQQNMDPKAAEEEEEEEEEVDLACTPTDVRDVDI

Sequence of Fibroblast growth factor receptor 1 (P11362 whole entry): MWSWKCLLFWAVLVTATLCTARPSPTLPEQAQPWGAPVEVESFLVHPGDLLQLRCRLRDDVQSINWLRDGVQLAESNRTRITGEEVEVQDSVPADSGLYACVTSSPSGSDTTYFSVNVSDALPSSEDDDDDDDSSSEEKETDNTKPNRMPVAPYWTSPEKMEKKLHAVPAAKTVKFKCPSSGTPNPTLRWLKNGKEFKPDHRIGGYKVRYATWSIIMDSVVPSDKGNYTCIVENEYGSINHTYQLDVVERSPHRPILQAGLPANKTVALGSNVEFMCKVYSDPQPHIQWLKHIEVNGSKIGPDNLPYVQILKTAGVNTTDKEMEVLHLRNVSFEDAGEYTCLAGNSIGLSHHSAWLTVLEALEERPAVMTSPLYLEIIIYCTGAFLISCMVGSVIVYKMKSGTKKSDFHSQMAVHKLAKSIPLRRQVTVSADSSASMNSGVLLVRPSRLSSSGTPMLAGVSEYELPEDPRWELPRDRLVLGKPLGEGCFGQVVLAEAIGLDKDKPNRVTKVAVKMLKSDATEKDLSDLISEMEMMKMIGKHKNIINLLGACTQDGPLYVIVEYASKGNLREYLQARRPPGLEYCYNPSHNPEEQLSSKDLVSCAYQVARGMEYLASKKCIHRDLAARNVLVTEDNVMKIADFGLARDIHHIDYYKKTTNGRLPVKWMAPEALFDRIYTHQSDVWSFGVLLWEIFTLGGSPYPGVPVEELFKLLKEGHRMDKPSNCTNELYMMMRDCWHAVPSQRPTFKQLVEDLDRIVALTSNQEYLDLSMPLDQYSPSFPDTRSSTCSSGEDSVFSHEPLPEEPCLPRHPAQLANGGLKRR
Sequence of Cyclin-dependent kinase 5/CDK5 activator 1 (Q00535 whole entry): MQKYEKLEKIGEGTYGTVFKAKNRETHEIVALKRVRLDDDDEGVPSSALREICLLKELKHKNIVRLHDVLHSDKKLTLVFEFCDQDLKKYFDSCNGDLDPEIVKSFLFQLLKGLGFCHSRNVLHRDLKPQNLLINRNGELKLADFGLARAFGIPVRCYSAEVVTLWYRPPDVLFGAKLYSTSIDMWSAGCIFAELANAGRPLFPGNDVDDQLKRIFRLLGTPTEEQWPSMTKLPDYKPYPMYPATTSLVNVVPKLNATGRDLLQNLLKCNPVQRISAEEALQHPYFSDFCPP
Sequence of Cyclin-dependent kinase 5/CDK5 activator 1 (Q15078 whole entry, further chain): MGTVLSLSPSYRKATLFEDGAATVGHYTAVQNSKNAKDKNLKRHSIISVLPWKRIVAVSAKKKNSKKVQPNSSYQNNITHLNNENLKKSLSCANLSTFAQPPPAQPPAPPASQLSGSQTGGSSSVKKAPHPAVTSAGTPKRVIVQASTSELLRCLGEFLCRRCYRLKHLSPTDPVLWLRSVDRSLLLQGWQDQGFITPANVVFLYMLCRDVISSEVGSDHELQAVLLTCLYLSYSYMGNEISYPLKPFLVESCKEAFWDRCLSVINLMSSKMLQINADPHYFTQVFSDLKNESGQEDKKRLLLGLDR
Sequence of Vascular endothelial growth factor receptor 3 (P35916 whole entry): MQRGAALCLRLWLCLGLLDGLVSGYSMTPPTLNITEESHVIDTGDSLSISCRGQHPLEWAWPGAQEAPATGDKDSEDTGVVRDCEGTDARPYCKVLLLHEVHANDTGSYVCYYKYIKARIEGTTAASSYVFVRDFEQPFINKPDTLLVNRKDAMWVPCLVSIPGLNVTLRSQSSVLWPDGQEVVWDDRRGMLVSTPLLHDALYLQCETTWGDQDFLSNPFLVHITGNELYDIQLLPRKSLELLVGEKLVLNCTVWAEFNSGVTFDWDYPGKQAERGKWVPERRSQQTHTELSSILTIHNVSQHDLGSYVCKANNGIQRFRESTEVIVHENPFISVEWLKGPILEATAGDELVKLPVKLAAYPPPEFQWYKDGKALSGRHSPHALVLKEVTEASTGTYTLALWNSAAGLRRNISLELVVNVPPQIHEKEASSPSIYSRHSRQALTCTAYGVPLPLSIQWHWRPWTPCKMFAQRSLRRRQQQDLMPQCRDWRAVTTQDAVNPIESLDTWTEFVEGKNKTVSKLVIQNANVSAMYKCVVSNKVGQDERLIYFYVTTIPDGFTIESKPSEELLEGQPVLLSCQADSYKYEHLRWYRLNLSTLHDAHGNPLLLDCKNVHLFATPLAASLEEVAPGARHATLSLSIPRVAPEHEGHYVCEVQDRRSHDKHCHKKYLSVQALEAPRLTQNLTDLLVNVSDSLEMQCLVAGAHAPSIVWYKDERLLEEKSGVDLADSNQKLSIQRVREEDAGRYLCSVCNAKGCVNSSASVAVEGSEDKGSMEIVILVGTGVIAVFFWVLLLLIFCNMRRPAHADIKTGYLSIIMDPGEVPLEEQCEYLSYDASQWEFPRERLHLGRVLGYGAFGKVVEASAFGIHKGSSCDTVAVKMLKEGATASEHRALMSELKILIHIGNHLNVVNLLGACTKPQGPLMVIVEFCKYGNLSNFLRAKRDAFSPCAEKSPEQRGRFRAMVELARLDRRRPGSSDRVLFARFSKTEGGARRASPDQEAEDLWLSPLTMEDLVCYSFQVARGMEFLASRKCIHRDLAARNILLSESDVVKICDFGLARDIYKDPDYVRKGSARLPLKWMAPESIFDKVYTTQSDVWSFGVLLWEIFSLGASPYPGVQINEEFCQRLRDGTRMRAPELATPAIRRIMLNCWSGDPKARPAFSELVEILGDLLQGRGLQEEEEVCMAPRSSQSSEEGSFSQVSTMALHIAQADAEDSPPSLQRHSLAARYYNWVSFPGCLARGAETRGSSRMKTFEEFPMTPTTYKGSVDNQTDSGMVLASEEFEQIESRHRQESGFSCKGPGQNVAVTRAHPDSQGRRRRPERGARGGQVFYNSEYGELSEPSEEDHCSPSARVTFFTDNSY
Sequence of Protein kinase C beta type (P05771 whole entry): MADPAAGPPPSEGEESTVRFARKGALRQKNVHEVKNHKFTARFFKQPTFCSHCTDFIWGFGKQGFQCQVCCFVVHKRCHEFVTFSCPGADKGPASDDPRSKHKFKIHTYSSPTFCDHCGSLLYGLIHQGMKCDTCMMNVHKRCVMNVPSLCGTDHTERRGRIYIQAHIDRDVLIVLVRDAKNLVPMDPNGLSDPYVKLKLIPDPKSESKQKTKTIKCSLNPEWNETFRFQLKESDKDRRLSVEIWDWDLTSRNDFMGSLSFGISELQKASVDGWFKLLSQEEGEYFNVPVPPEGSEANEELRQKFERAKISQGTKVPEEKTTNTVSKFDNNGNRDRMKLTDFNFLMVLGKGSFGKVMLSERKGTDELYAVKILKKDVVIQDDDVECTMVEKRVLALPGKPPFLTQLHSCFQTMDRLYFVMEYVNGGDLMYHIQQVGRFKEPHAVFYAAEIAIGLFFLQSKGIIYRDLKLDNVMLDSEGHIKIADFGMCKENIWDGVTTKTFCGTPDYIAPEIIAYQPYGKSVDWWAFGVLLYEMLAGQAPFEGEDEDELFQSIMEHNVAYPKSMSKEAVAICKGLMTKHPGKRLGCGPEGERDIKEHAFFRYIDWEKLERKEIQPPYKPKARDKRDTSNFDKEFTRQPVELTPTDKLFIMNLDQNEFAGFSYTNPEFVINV
Sequence of Tyrosine-protein kinase ZAP-70 (P43403 whole entry): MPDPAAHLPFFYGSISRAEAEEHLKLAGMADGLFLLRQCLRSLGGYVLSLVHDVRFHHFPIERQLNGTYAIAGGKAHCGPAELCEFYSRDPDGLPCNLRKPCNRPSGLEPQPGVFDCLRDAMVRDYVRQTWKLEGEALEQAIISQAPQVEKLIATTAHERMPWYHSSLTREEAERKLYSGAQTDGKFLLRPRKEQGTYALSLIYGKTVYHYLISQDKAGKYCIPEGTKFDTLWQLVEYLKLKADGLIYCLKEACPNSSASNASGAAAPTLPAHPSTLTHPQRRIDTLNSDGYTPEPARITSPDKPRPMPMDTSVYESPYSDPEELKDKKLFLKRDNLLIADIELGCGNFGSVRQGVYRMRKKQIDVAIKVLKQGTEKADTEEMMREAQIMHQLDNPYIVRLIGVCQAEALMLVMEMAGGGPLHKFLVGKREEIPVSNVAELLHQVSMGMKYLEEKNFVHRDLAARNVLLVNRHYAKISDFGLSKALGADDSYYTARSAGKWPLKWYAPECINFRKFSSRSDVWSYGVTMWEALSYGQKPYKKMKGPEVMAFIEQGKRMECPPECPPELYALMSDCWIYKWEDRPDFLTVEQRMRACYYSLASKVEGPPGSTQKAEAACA

- fraction unbound [1]: 0.01
- T max (Rattus norvegicus [2]): 1.39 h
- Metabolic rate (Rattus norvegicus [3]): 1.67 L/h/kg
- MRT [4]: 1.31 h
- solubility [5]: 22 µM (≈ 6.41 µg/mL)
- pIC50 (Casein kinase II): < 5.00
- pIC50 [6]: 6.94
- pIC50 [7]: < 5.00
- pIC50 [8]: < 5.00
- pIC50 [9]: < 5.00
- pIC50 [10]: < 5.00
- pIC50 [11]: < 5.00
- pIC50 [12]: < 5.00
- pIC50 [13]: < 5.00
- pIC50 [14]: < 5.00
Structure (SMILES): O=C(Cc1ccc2ccccc2c1)Nc1cc(C2CC2)n[nH]1
